An excerpt weighted towards active compounds, which were near 2.9% of everything screened.
Env fusion inh: inhibitors of HIV-1 Env-driven cell-cell fusion, primary screen, HeLa-JRFL effector, CEM21 target cells, luciferase; inhibition, % at 12.3 µM; hit rate 1.1% among 360,000; AID 651610, 2012;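 active = mean replicate inhibition score of at least 50 and every replicate individually at or above 50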;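 note: 0% = plate neutral controls and 100% = maraviroc near 300 nM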
GSIS activator: GLuc luminescence reporter in INS-1E cells, primary screen for activators of glucose-dependent secretion of insulin; INS-1E GLuc reporter insulin secretion, 2-3 h; activation, % at 16.6 µM; hit rate 0.61% among 370,000;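 active = lowest replicate activation of at least 40%, so every replicate reaches that level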;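 note: 0% = median of neutral control wells and 100% = median of IBMX positive control wells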
PAX8 inh HTS: inhibitors of PAX8-driven TPO luciferase reporter, primary screen, RMG-I cells, single concentration | SteadyGlo, 24 h | inhibition, % at 12.6 µM | hit rate 1.2% among 360,000 | AID 652154, 2013;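 active = mean replicate inhibition at least 60% with every replicate also reaching 60%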;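 note: luciferase light reporting Pax8 driven TPO promoter activity; plate controls were median of neutral control wells for no effect and mitoxantrone controls for full effect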
Cneo AK release: Cryptococcus neoformans cell lysis inducers, primary screen, AK release luminescence, single concentration; hit rate 0.2% among 360,000; lysis activity, % at 15 µM; AID 651654, 2012; C. neoformans lysis, adenylate kinase release luminescence, 4 h; normalised: neutral wells 0, clomiphene wells 100;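 active = mean lysis activity across replicates of at least 80%, whatever share of replicates individually reach that level; inactive = mean lysis activity below 80%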
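Test system: log-phase Cryptococcus neoformans yeast cells; Quantity: yeast cell density of 5 × 10^6 cells/mL; Buffer or medium: YPD; Doses: single compound concentration per well; Timing: 4 h at 37 °C static, read 1 h later; Measured by: AK luminescence; Read-out basis: lysis from increased AK signal; Control set: Clomiphene as positive control.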
CDK5 p35 inh: inhibitors of human CDK5/p35 kinase, primary screen, biochemical, single concentration; Recombinant CDK5/p35, ADP-Glo luminescence, 60 min; hit rate 0.01% among 330,000; AID 488839, 2010; inhibition, % at 10 µM; Cyclin-dependent kinase 5 (Homo sapiens) + Cyclin-dependent kinase 5 activator 1 (Homo …;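 active = highest replicate inhibition of at least 50% and at least 75% of replicates reaching 50%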;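 note: plate controls were DMSO neutral control for no effect and GW8510 at 10 µM for full effect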
dFosB act: activators of delta FosB homodimer, primary screen, biochemical, fluorescence polarization, TAMRA-CDK5 oligo, single point; hit rate 0.99% among 340,000; purified delta FosB; percent of positive-control signal above neutral wells; activation, % at 25 µM; AID 493131, 2011;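 active = mean activation above about 17%, with every replicate also reaching it, limit read from the data, passing the limit was not always enough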
Target sequence (P13346 whole entry, looked up): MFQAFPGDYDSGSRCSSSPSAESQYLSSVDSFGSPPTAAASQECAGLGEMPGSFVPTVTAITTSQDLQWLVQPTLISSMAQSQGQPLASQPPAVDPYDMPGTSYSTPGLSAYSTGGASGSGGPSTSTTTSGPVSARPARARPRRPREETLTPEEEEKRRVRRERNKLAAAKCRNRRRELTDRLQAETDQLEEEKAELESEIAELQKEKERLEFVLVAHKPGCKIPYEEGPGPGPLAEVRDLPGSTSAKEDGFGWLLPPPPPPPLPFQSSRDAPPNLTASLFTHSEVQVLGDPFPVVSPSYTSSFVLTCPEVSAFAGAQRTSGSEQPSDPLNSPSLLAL
Starred values were filed as active, the others as inactive; i = inactive; . = no result shown; ! = not active in a repeat; [ ] = dose if it differs, or a comment.

SMILES	Env fusion inh	GSIS activator	PAX8 inh HTS	Cneo AK release	CDK5 p35 inh	dFosB act
COc1ccccc1-c1cnc2c(c1)C(=O)N([C@@H](C)CO)C[C@@H](C)[C@H](CN(C)C(=O)c1cccnc1)O2	16	-3	-18	89*!	.	.
O=C(Cc1ccccn1)NCC[C@@H]1CC[C@H](NS(=O)(=O)c2ccc(F)cc2)[C@@H](CO)O1	11[16.7 µM]	13	33	10	.	.
CCOCCc1nnc(NC(=O)CCS(=O)(=O)c2ccccc2)s1	9	3	65*	-3	0	4
Cc1ccc(-c2csc(N3CCN(c4cc5c(cc4Cl)nc(-c4ccncc4)n5CCN4CCCCC4)CC3)n2)cc1	7	-6	-41	4	0	22*
O=C(NC[C@@H]1[C@H](c2ccccc2)[C@@H](CO)N1C(=O)C1CCC1)NC1CCCC1	.	5	-1	0	.	.
COc1ccc(C#Cc2ccc3c(c2)O[C@H](CN(C)C(=O)Nc2cccc(OC)c2)[C@H](C)CN([C@@H](C)CO)S3(=O)=O)cc1	-23[16.7 µM]	10	.	86*	.	.
C[C@H](CO)N1C[C@H](C)[C@@H](CN(C)C(=O)Cc2ccccc2)OCc2ccccc2-c2c(n(C)c3ccccc23)C1=O	12[16.7 µM]	-6	66*	-2	.	.
COc1ccc(C(C(=O)NCC2CCCO2)N(Cc2cccs2)C(=O)c2snc(C(N)=O)c2N)cc1OC (stereo not given)	3	18	13	4	1	-11
COc1ccc2nc(SCC(=O)N3CC(=O)Nc4ccccc43)c(C#N)cc2c1	.	.	.	3	-2	-7
Cc1cc2nc3ccc(=[N+](C)C)cc-3sc2cc1N	.	.	.	.	14	-174
COc1cccc(S(=O)(=O)N[C@@H]2CC[C@@H](CC(=O)NC3CCC3)O[C@@H]2CO)c1	4[16.7 µM]	13	-4	2	.	.
CC(=O)Nc1ccc(-c2ccnc3c2CC(C(=O)NCc2ccccc2)O3)cc1 (stereo not given)	-111	18	92*	0	.	.
COc1ccccc1/C=N/NC(=S)NCc1ccco1	9	-8	26	89*	2	-3
C[C@@H]1CN([C@H](C)CO)S(=O)(=O)c2ccc(-c3ccccc3)cc2O[C@@H]1CN(C)S(C)(=O)=O	2[16.7 µM]	8	.	4	.	.
COCC(=O)N1CCCCN2[C@@H](CO)[C@H](c3ccc(C#Cc4cccnc4)cc3)[C@@H]2C1	.	11	-18	-3	.	.
Cc1ccc(SCc2cc(=O)[nH]c(Nc3nc(C)c4cccc(C)c4n3)n2)cc1	-43	-11	.	-2	-1	8
COc1ccc(-c2ccc3n(c2=O)C[C@H]2[C@H](CO)[C@@H](C(=O)NC4Cc5ccccc5C4)N[C@@H]32)cc1	.	-1	14	3	.	.
O=C(NCC[C@@H]1CC[C@@H](NC(=O)C2CC2)[C@@H](CO)O1)Nc1ccc(C(F)(F)F)cc1	2[16.7 µM]	15	-3	1	.	.
O=C(c1ccc(F)cc1)N1CC(=O)N2[C@@H](CO)[C@@H](c3ccc(-c4ccccc4)cc3)[C@@H]2C1	.	-16	17	.	.	.
O=C(Nc1cccc(F)c1)N1CCCCN2[C@@H](CO)[C@H](c3ccc(-c4ccccc4F)cc3)[C@@H]2C1	.	-21	49	2	.	.
CCCC(=O)NC(c1ccc(Cl)cc1)c1ccc2cccnc2c1O (stereo not given)	-10	-28	85*	2	0	-7
COCCNC(=O)c1ccc(N(C)S(=O)(=O)c2ccc(OC)c(OC)c2)cc1	.	44*	.	33	1	-4
Cc1cc(NC(=O)CS(=O)(=O)c2cn(Cc3ccccc3Cl)c3ccccc23)no1	90*	-7	.	6	-3	-4
COc1cc(NCCCCCCCN)c2ncccc2c1	.	.	.	-1	5	1
CC(=O)n1cc([C@H]2C=C(C(=O)N3CCCCCCC3)O[C@@H](OCc3ccc(CO)cc3)C2)c2ccccc21	-4[16.7 µM]	.	-9	-6	.	.
SMILES	Env fusion inh	GSIS activator	PAX8 inh HTS	Cneo AK release	CDK5 p35 inh	dFosB act
COC(C)(C)c1cc(C(C)(C)C)nc(N)n1	-11	48*	.	-1	0	0
CC(=O)O[C@@H]1C[C@H]2C(C)(C)C(=O)C=C[C@]2(C)[C@H]2CC[C@@]3(C)[C@H](c4ccoc4)OC(=O)[C@H]4O[C@]43[C@@]21C	-63	-3	75*	-3	0	-3
Cc1noc(C)c1S(=O)(=O)Nc1ccc2c(c1)CC(=O)N([C@H](C)CO)C[C@H](C)[C@H](CN(C)S(=O)(=O)c1cccs1)O2	45[16.7 µM]	-14	.	115*	.	.
COc1ccccc1CNC(=O)C[C@H]1C[C@H]2c3cc(NC(=O)Nc4ccccc4F)ccc3O[C@H]2[C@@H](CO)O1	1[16.7 µM]	8	-12	1	.	.
O=C(Nc1ccccc1F)N1CC(=O)N2[C@H](C1)[C@@H](c1ccc(-c3cccnc3)cc1)[C@@H]2CO	.	3	.	.	.	.
CCN(CC)c1ccc(C(NC(=O)C(C)C)c2ccc3cccnc3c2O)cc1 (stereo not given)	2	.	93*	0	.	.
Cc1cc(Sc2nnc(/N=C/N(C)C)s2)c2ccccc2n1	56*	-14	85*	-4	0	-3
C[C@H]1CCCCO[C@H](CN(C)C(=O)Nc2cccc3ccccc23)[C@@H](C)CN([C@@H](C)CO)C(=O)c2cc(NS(C)(=O)=O)ccc2O1	38[16.7 µM]	-1	15	-2	.	.
NNc1nc(-c2ccccc2)c2cc(Br)ccc2n1	-6	49*	5	-4	2	-12
Oc1ccc(-c2nc(-c3ccc(F)cc3)c(-c3ccncc3)[nH]2)cc1	57*	.	45	-2	i	-9
O=C1c2cccnc2C(Nc2ccc(F)c(Cl)c2)N1Cc1cccs1 (stereo not given)	-10	66*	6	0	1	-13
O=C(NN=Cc1c(O)ccc2ccccc12)c1ccc2c(c1)OCO2	38	-5	12	-2	1	-2
COC(=O)Cc1nnn2c1[C@@H](C)[C@@H](c1ccccc1Br)O[C@@H](C)C2	59*	-5	-11	.	.	.
C[C@@H]1CN([C@@H](C)CO)C(=O)c2cc(NS(=O)(=O)c3ccc(Cl)cc3)ccc2O[C@@H](C)CCCCO[C@H]1CN(C)C	-12[16.7 µM]	-3	80*	0	.	.
